KCNQ1 block: inhibitors of human KCNQ1 potassium channel. P51787. CHO-K1 KCNQ1, FluxOR thallium flux fluorescence; stronger effect = higher value. B-score at 10 µM. actives 1.3% (n = 310,000). AID 2642;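 active = compounds whose thallium flux B-score, printed positive for inhibition, exceeds three library SD while starting fluorescence stays within three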;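 note: channel opened by potassium depolarization with thallium stimulus after 20 min compound exposure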
hERG protect: shields human hERG channel from block by proarrhythmic agents; Q12809; CHO-hERG, FluxOR thallium flux, dofetilide IC70 present; activation (rescue from dofetilide block), less the hit threshold, % at 10 µM; actives 0.51% (n = 310,000); AID 1511;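 active = activation above the mean of controls blocked by dofetilide plus 5 SD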;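 note: thallium influx through hERG after potassium depolarization seen as dye fluorescence rise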
KCNK3 block: human KCNK3 channel inhibition, primary screen. O14649. actives 0.84% (n = 340,000). B-score at 10 µM. CHO-KCNK3 thallium flux, FluxOR fluorescence; stronger effect = lower value;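 active = B-score under library mean minus 4 SD, starting fluorescence ratio at most library mean plus 5 SD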;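 note: more negative B-score means stronger inhibition of thallium flux through KCNK3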
Kir21 block: Kir2.1 (mouse) channel inhibition; P35561; HEK293-Kir2.1, FluxOR thallium flux fluorescence; stronger effect = lower value; B-score at 10 µM; actives 0.85% (n = 310,000); AID 1672;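 active = fluorescence ratio B-score at or below minus 3 SD of library scores, with starting-brightness B-score within 2 SD, cut at about -4.2 in these data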;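 note: channel flux triggered by added potassium and thallium sulfate stimulus; B-score of peak minus minimum fluorescence over baseline after thallium stimulus; more negative B-score means stronger Kir2.1 block with less thallium influx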
KCNK9 inh-1: human KCNK9 channel inhibition; Q9NPC2; HEK293 KCNK9, FluxOR thallium flux fluorescence; stronger effect = lower value; B-score at 10 µM; actives 1.2% (n = 310,000);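 active = ratio B-score over 3 SD below the library mean, with starting fluorescence within 5 SD of its mean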;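 note: negative B-score means less thallium flux so channel inhibition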
Target sequence (Q9NPC2 whole entry, looked up): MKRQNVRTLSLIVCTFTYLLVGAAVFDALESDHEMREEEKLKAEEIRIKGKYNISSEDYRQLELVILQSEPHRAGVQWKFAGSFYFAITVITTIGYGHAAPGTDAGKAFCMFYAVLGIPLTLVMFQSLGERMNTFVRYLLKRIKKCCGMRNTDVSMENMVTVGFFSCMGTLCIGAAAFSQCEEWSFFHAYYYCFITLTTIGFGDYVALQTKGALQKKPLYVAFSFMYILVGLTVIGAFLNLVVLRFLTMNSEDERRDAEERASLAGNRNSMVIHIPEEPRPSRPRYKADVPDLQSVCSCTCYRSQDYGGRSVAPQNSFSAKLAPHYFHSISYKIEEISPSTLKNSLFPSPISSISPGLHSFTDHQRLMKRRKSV
KCNQ1 pot: human KCNQ1 channel potentiation or activation; B-score at 10 µM; actives 0.35% (n = 310,000); CHO-K1 KCNQ1, thallium flux FluxOR fluorescence; stronger effect = higher value;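 active = fluorescence ratio B-score, a plate-corrected score, at least three library SD, with initial intensity B-score within 5 SD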
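assay system = CHO-K1 cells stably expressing KCNQ1 | medium = assay buffer, equal DMSO in all wells | timing = 37 °C overnight plating, 90-min dark dye load, 20-min compound pretreatment | measured by = kinetic FluxOR thallium fluorescence, 10-s 1-Hz baseline, 110-s post-stimulus read | measure = fluorescence change relative to baseline, converted to B score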
hERG ctr: counter-screen for Kir2.1 inhibitors: effect on human hERG; shares compounds with Kir21 block; hERG-expressing cells, thallium flux; inhibition, % at 10 µM; actives 20% (n = 320);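 note: host cells are CHO cells stably expressing hERG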
KCNK9 inh-2: tests whether Kir2.1 inhibitors also affect human KCNK9; shares compounds with Kir21 block; KCNK9-expressing cells, ion flux inhibition; inhibition, % at 10 µM; actives 5% (n = 320)
Kir2-1 patch inh: blocks mouse Kir2.1 current in automated electrophysiology; AID 463252; Kir2.1 cells, automated patch-clamp current inhibition; shares compounds with Kir21 block; inhibition, % at 25 µM; actives 71% (n = 320)
* = called active by the depositor; i = inactive; . = no result given. An excerpt weighted towards active compounds, which were near 3.7% of everything screened. Unless noted, the rule behind the calls is not given here.

SMILES	KCNQ1 block	hERG protect	KCNK3 block	Kir21 block	KCNK9 inh-1	KCNQ1 pot	hERG ctr	KCNK9 inh-2	Kir2-1 patch inh
COc1ccc(CN(C)CC2CCCN(CCc3ccc(F)cc3)C2)cc1OC (stereo not drawn)	i	-2.6	i	-6.23*	i	i	i	i	22.3%*
O=C(c1ccccc1)c1ccc(OCC(O)CNCc2ccc(F)cc2)cc1 (stereo not drawn)	i	-12.7	i	-9.22*	i	i	60.0%*	i	64.9%*
CCn1nc(C)cc1-c1nnc(SCC(=O)Nc2ccccc2)n1CCCOC	i	-9.5	i	0.2	i	i	.	.	.
O=C(CN1CCN(S(=O)(=O)c2ccc(Cl)cc2)CC1)NCC1(N2CCOCC2)CCCCC1	.	.	i	.	.	.	.	.	.
CC(C)N(Cc1ccccc1)S(=O)(=O)c1ccc(Cl)nc1	i	-14.8	i	-6.94*	i	i	i	i	32.8%*
Cc1nonc1CC(=O)N1CCCC(C(=O)c2ccc(Cl)cc2)C1 (stereo not drawn)	i	-14.2	i	-0.01	i	i	.	.	.
N#Cc1c2c(c[nH]c1=O)CCN2Cc1ccccc1	i	-6.7	i	-0.36	i	i	.	.	.
CC(C)(C)C(=O)Nc1nc2cc3c(cc2s1)OCO3	i	-8.0	i	3.53	i	i	.	.	.
O=C(Oc1ccc(C(=S)N2CCOCC2)cc1)c1ccccc1F	i	-12.9	i	-7.6*	i	i	i	i	i
Cc1nn(CC(=O)N(C)C2CCS(=O)(=O)C2)c(C)c1S(=O)(=O)N(C)C (stereo not drawn)	.	.	i	.	.	.	.	.	.
COc1ccc(C)cc1NC(=O)CSc1nc(=O)n(CCCN2CCOCC2)c2c1CCCC2	i	-12.0	i	0.14	i	i	.	.	.
CCc1cc(-c2n[nH]c(C)c2-c2nc(C)cs2)c(O)cc1OC	i	-15.4	i	-11.2*	i	i	i	i	6.3%*
COc1ccccc1NC(=O)CSc1nnc(C2CCCCC2)n1-c1ccccc1	i	-9.1	i	-1.41	i	i	.	.	.
CC(C)(C)OC(=O)NCCc1nnc(SCc2ccc(Cl)cc2Cl)o1	i	-15.8	i	-8.94*	i	i	i	i	47.7%*
CCn1c(Sc2ccc(N)cc2Cl)nc2ccccc21	i	-2.6	i	-6.29*	i	i	i	i	21.3%*
Cc1c(Cl)cccc1Nc1nc(NCCO)c2ccccc2n1	i	-14.4	i	-9.54*	i	i	i	i	31.1%*
COc1ccc(CN(C)CC(O)COC(c2ccc(OC)cc2)c2ccc(OC)cc2)cc1 (stereo not drawn)	i	-17.3	i	-8.66*	i	i	75.0%*	i	i
Fc1ccccc1OCCSc1nnnn1-c1ccccc1	i	-8.5	i	-0.37	i	i	.	.	.
O=C1COc2ccc(C(=O)COC(=O)COc3ccccc3[N+](=O)[O-])cc2N1	i	-7.0	i	-3.93	i	i	.	.	.
Cc1cccc(-c2nnc(SCc3nc4ccccc4[nH]3)n2Cc2ccco2)c1	i	-28.5	i	-0.03	i	i	.	.	.
O=C(CCCN1CCC(O)(c2ccc(Cl)cc2)CC1)c1ccc(F)cc1	i	.	i	-5.5*	i	i	.	i	54.9%*
Cc1[nH]n(-c2ccccc2)c(=O)c1S(=O)(=O)c1ccccc1	i	-13.8	i	-14.5*	i	i	i	i	66.2%*
CC(=O)N1CCN(C(=O)c2ccc(OC3CCN(CCc4ccccc4)CC3)cc2)CC1	i	-3.2	i	-0.92	i	i	.	.	.
CCCn1c(=O)c(C(=O)NCc2ccncc2)c(O)c2ccccc21	i	-3.8	i	1.03	i	i	.	.	.
